Measurements as given in ChEMBL document CHEMBL1124947, “Cationic antiprotozoal drugs. Trypanocidal activity of 2-(4'-formylphenyl)imidazo[1,2-a]pyridinium guanylhydrazones and related derivatives of quaternary heteroaromatic compounds” (J Med Chem, 1990).

Key:
[1] = system: Mus musculus; assay: Trypanocidal Activity at I.C.E. value 0.53 when administered perorally.; type: functional
[2] = system: Mus musculus; assay: Trypanocidal Activity at I.C.E. value 0.68 when administered subcutaneously.; type: functional
Procedure, shortened: (§1)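 Mice, in groups of five per dose, were given a standard inoculum of blood-stage T. rhodesiense that is lethal to all untreated controls, then dosed subcutaneously. Usually 11 dose levels were used (2^n × 0.42 mg/kg).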

[3] = system: Mus musculus; assay: Trypanocidal Activity at I.C.E. value 0.51 when administered perorally.; type: functional
[4] = system: Mus musculus; assay: Trypanocidal Activity at I.C.E. value 0.58 when administered subcutaneously.; type: functional; procedure, shortened: as §1
[5] = system: Mus musculus; assay: Trypanocidal Activity at I.C.E. value 0.79 when administered subcutaneously.; type: functional; procedure, shortened: as §1
[6] = system: Mus musculus; assay: Trypanocidal Activity at I.C.E. value >0.5 when administered perorally.; type: functional
[7] = system: Mus musculus; assay: Fraction of mice that were cured after subcutaneous administration at a dose of 13 mg/kg and I.C.E. value of 0.54; type: functional
[8] = system: Mus musculus; assay: Fraction of mice that were cured after oral administration at a dose of 1.67 mg/kg and I.C.E. value of 0.84; type: functional
[9] = system: Mus musculus; assay: Curative activity of the Compound after oral administration at a dose of 106 mg/kg ( T-Toxic)and I.C.E. value of 0.49 for 30 days; 5/5; type: functional
[10] = system: Mus musculus; assay: Curative activity of the Compound after Subcutaneous administration at a dose of 1.67 mg/kg and I.C.E. value of 0.54 for 30 days; 10/10; type: functional
[11] = system: Mus musculus; assay: Fraction of mice that were cured after oral administration at a dose of 106 mg/kg and I.C.E. value of 0.49
[12] = system: Mus musculus; assay: Trypanocidal Activity at I.C.E. value 0.48 when administered perorally.; type: functional
[13] = system: Mus musculus; assay: Curative activity of the Compound after oral administration at a dose of 13 mg/kg and I.C.E. value of 0.49 for 30 days; 2/5; type: functional
[14] = system: Mus musculus; assay: Fraction of mice that were cured after oral administration at a dose of 6.6 mg/kg and I.C.E. value of 0.84; type: functional
[15] = system: Mus musculus; assay: Fraction of mice that were cured after subcutaneous administration at a dose of 424 mg/kg and I.C.E. value of 0.54; type: functional
[16] = system: Mus musculus; assay: Fraction of mice that were cured after oral administration at a dose of 0.42 mg/kg and I.C.E. value of 0.84; type: functional
[17] = system: Mus musculus; assay: Curative activity of the Compound after Subcutaneous administration at a dose of 13 mg/kg and I.C.E. value of 0.54 for 30 days; 10/10; type: functional
[18] = system: Mus musculus; assay: Fraction of mice that were cured after subcutaneous administration at a dose of 6.6 mg/kg and I.C.E. value of 0.54; type: functional
[19] = system: Mus musculus; assay: Fraction of mice that were cured after subcutaneous administration at a dose of 212 mg/kg and I.C.E. value of 0.54; type: functional
[20] = system: Mus musculus; assay: Fraction of mice that were cured after subcutaneous administration at a dose of 106 mg/kg and I.C.E. value of 0.54; type: functional
[21] = system: Mus musculus; assay: Curative activity of the Compound after oral administration at a dose of 26 mg/kg and I.C.E. value of 0.49 for 30 days; 10/10; type: functional
[22] = system: Mus musculus; assay: Fraction of mice that were cured after oral administration at a dose of 3.3 mg/kg and I.C.E. value of 0.84; type: functional
[23] = system: Mus musculus; assay: Curative activity of the Compound after Subcutaneous administration at a dose of 0.83 mg/kg and I.C.E. value of 0.54 for 30 days; 27/30; type: functional
[24] = system: Mus musculus; assay: Curative activity of the Compound after oral administration at a dose of 424 mg/kg ( T-Toxic)and I.C.E. value of 0.49 for 30 days; 10/10; type: functional
[25] = system: Mus musculus; assay: Fraction of mice that were cured after subcutaneous administration at a dose of 26 mg/kg and I.C.E. value of 0.54; type: functional
[26] = system: Mus musculus; assay: Curative activity of the Compound after oral administration at a dose of 53 mg/kg ( T-Toxic) and I.C.E. value of 0.49 for 30 days; 5/5; type: functional
[27] = system: Mus musculus; assay: Curative activity of the Compound after Subcutaneous administration at a dose of 26 mg/kg ( T-Toxic) and I.C.E. value of 0.54 for 30 days; 11/15; type: functional
[28] = system: Mus musculus; assay: Curative activity of the Compound after Subcutaneous administration at a dose of 6.6 mg/kg and I.C.E. value of 0.54 for 30 days; 5/5; type: functional
[29] = system: Mus musculus; assay: Fraction of mice that were cured after subcutaneous administration at a dose of 0.42 mg/kg and I.C.E. value of 0.54; type: functional
[30] = system: Mus musculus; assay: Fraction of mice that were cured after subcutaneous administration at a dose of 53 mg/kg and I.C.E. value of 0.54; type: functional
[31] = system: Mus musculus; assay: Curative activity of the Compound after oral administration at a dose of 212 mg/kg ( T-Toxic)and I.C.E. value of 0.49 for 30 days; 5/5; type: functional
[32] = system: Mus musculus; assay: Trypanocidal Activity at I.C.E. value 0.54 when administered subcutaneously.; type: functional
Procedure, shortened: (§2)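 Blood-stage T. rhodesiense infection came from a standard inoculum lethal to all untreated mice. Drug was given by subcutaneous injection to groups of five mice. Survival beyond 30 days counted as cure. […] Sub-curative doses scored 0, and data were normalized at each dose.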

[33] = system: Mus musculus; assay: Fraction of mice that were cured after subcutaneous administration at a dose of 0.83 mg/kg and I.C.E. value of 0.54; type: functional
[34] = system: Mus musculus; assay: Fraction of mice that were cured after subcutaneous administration at a dose of 1.67 mg/kg and I.C.E. value of 0.54; type: functional
[35] = system: Mus musculus; assay: Fraction of mice that were cured after oral administration at a dose of 212 mg/kg and I.C.E. value of 0.84; type: functional
[36] = system: Mus musculus; assay: Fraction of mice that were cured after oral administration at a dose of 26 mg/kg and I.C.E. value of 0.84; type: functional
[37] = system: Mus musculus; assay: Fraction of mice that were cured after oral administration at a dose of 0.83 mg/kg and I.C.E. value of 0.84; type: functional
[38] = system: Mus musculus; assay: Fraction of mice that were cured after subcutaneous administration at a dose of 3.3 mg/kg and I.C.E. value of 0.54; type: functional
[39] = system: Mus musculus; assay: Fraction of mice that were cured after oral administration at a dose of 53 mg/kg and I.C.E. value of 0.84; type: functional
[40] = system: Mus musculus; assay: Curative activity of the Compound after Subcutaneous administration at a dose of 3.3 mg/kg and I.C.E. value of 0.54 for 30 days; 24/25; type: functional
[41] = system: Mus musculus; assay: Fraction of mice that were cured after oral administration at a dose of 13 mg/kg and I.C.E. value of 0.84; type: functional
[42] = system: Mus musculus; assay: Curative activity of the Compound after Subcutaneous administration at a dose of 0.42 mg/kg and I.C.E. value of 0.54 for 30 days; 2/5; type: functional
[43] = system: Mus musculus; assay: Fraction of mice that were cured after oral administration at a dose of 424 mg/kg and I.C.E. value of 0.84; type: functional
[44] = system: Mus musculus; assay: Trypanocidal Activity at I.C.E. value 0.48 when administered subcutaneously.; type: functional; procedure, shortened: as §2
[45] = system: Mus musculus; assay: Trypanocidal Activity at I.C.E. value 0.65 when administered perorally.; type: functional
[46] = system: Mus musculus; assay: Trypanocidal Activity at I.C.E. value 0.67 when administered subcutaneously.; type: functional; procedure, shortened: as §1
[47] = system: Mus musculus; assay: Trypanocidal Activity at I.C.E. value 0.7 when administered subcutaneously.; type: functional; procedure, shortened: as §1
[48] = system: Mus musculus; assay: Trypanocidal Activity at I.C.E. value 0.53 when administered subcutaneously.; type: functional; procedure, shortened: as §2
[49] = system: Mus musculus; assay: Trypanocidal Activity at I.C.E. value 0.16 when administered perorally.; type: functional
[50] = system: Mus musculus; assay: Trypanocidal Activity at I.C.E. value 0.31 when administered subcutaneously.; type: functional; procedure, shortened: as §2
[51] = system: Mus musculus; assay: Trypanocidal Activity at I.C.E. value 0.77 when administered subcutaneously.; type: functional; procedure, shortened: as §1
[52] = system: Mus musculus; assay: Trypanocidal Activity at I.C.E. value 0.28 when administered subcutaneously.; type: functional; procedure, shortened: as §2
[53] = system: Trypanosoma brucei rhodesiense; assay: In Vitro Trypanosomal activity in rats was measured uptake of radiolabeled Thymidine; type: functional; settings: read-out: ID50 (the source's name)
Procedure, shortened: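 Parasites harvested from infected rats and incubated 3 h across a drug concentration series, usually 0.1–100 µg/mL. Incorporation of radiolabeled thymidine measured. ID50 is the concentration (µg/mL) producing 50% inhibition.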

[54] = system: Mus musculus; assay: Trypanocidal Activity at I.C.E. value 0.65 when administered subcutaneously.; type: functional; procedure, shortened: as §1
[55] = system: Trypanosoma brucei rhodesiense; assay: In Vitro Trypanosomal activity in rats was measured uptake of radiolabeled Leucine; type: functional; settings: read-out: ID50 (the source's name)
Procedure, shortened: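 Trypanosomes harvested from infected rats, cultured 3 h with several concentrations of drug, usually 0.1–100 µg/mL. Radiolabeled L-leucine uptake measured. ID50 is the concentration in µg/mL giving 50% inhibition of incorporation.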

Work on `Br.Cn1c(COc2ccc(/C=N/NC3=NCCN3)cc2)[n+](C)c2ccccc21.[Br-]` yielded a CD50 [1] of 13 mg/kg and a CD50 [2] of 0.2 mg/kg.

Compound `Br.C[n+]1c(-c2ccc(/C=C/C=N/NC3=NCCCN3)cc2)cn2ccccc21.[Br-]` has a CD50 [3] of 13 mg/kg and a CD50 [4] of 0.06 mg/kg.

In the case of `Br.C[n+]1c(/C=C/c2ccc(/C=N/NC3=NCCN3)cc2)cn2ccccc21.[Br-]`, the CD50 [5] is reported as 0.2 mg/kg and the CD50 [6] is reported as 13 mg/kg.

`C[n+]1c(-c2ccc(/C=N/NC(=N)N)cc2)cn2ccccc21.Cc1ccc(S(=O)(=O)O)cc1.Cc1ccc(S(=O)(=O)[O-])cc1` gave a Fraction cured [7] of 1, a Fraction cured [8] of 0 and a Survivors [9] of 5. It also gave a Survivors [10] of 10, a Fraction cured [11] of 1 and a CD50 [12] of 26 mg/kg. For the same compound, the Survivors [13] was 2, the Fraction cured [14] was 0 and the Fraction cured [15] was 0. It also gave a Fraction cured [16] of 0, a Survivors [17] of 10 and a Fraction cured [18] of 1. The Fraction cured [19] was 0, the Fraction cured [20] was 0 and the Survivors [21] was 10. The Fraction cured [22] was 0, the Survivors [23] was 27 and the Survivors [24] was 10. The Fraction cured [25] was 0.73, the Survivors [26] was 5 and the Survivors [27] was 11. For the same compound, the Survivors [28] was 5, the Fraction cured [29] was 0.4 and the Fraction cured [30] was 0. The Survivors [31] was 5, the CD50 [32] was 0.8 mg/kg and the Fraction cured [33] was 0.9. It also gave a Fraction cured [34] of 1, a Fraction cured [35] of 1 and a Fraction cured [36] of 1. The Fraction cured [37] was 0, the Fraction cured [38] was 0.96 and the Fraction cured [39] was 1. The Survivors [40] was 24, the Fraction cured [41] was 0.4 and the Survivors [42] was 2. It also gave a Fraction cured [43] of 1.

`CN(C)C(=N)N/N=C/c1ccc(-c2cn3ccccc3[n+]2C)cc1.I.[I-]` showed a CD50 [44] of 0.2 mg/kg and a CD50 [45] of 6.6 mg/kg.

Compound `Br.Cc1cccc2n1cc(COc1ccc(/C=N/NC3=NCCCN3)cc1)[n+]2C.[Br-]` has a CD50 [46] of 0.4 mg/kg and a CD50 [47] of 0.8 mg/kg.

For `Br.Cc1ccn2cc(-c3ccc(/C=N/NC(=N)N4CCOCC4)cc3)[n+](C)c2c1.[Br-]`, the CD50 [48] was 0.4 mg/kg.

In the case of `Br.C[n+]1ccccc1COc1ccc(/C=N/NC2=NCCCN2)cc1.[Br-]`, the CD50 [49] is reported as 212 mg/kg and the CD50 [50] is reported as 6.6 mg/kg.

Compound `Br.Cc1ccc2n(c1)cc(/C=C/c1ccc(/C=N/NC(=N)N3CCCC3)cc1)[n+]2C.[Br-]` has a CD50 [51] of 0.4 mg/kg.

For `Cc1ccc2n(c1)cc(-c1ccc(/C=N/Nc3nccs3)cc1)[n+]2C.[Br-]`, the CD50 [52] was 106 mg/kg.

Work on `C[n+]1c(-c2ccc(/C=N/Nc3nc[nH]n3)cc2)cn2ccccc21.[Br-]` yielded an IC50 [53] of 0.5 µg/mL, a CD50 [54] of 0.8 mg/kg and an IC50 [55] greater than 10 µg/mL.
